Reference: ChEMBL document CHEMBL1157679, “Substituted aryl malonamates as new serine beta-lactamase substrates: structure-activity studies” (Bioorg Med Chem, 2010)

Experiments:
[1] = substrate: O=C(CC(=O)N(Cc1ccccc1)Cc1ccccc1)Oc1cccc(C(=O)O)c1; assay: (§1) Ratio of Kcat to Km for Streptomyces R61 DD-peptidase; details: Streptomyces sp. R61
Outline: (§2)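 Steady-state kinetics in 100 mM MOPS, pH 7.5, 25 °C. Substrate stocks were made in DMSO and diluted into buffer to a final DMSO below 5%. Initial rates of enzyme-catalysed turnover were followed spectrophotometrically. Steady-state parameters were derived from these initial rates. Buffer hydrolysis of the substrates was measured separately as pseudo-first-order rate constants.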

[2] = substrate: O=C(CC(=O)Oc1cccc(C(=O)O)c1)NCc1ccccc1; assay: as §1; details: Streptomyces sp. R61; outline: as §2
[3] = substrate: CO[C@@H](C(=O)NCc1ccccc1)C(=O)Oc1cccc(C(=O)O)c1; assay: as §1; details: Streptomyces sp. R61; outline: as §2
[4] = substrate: O=C(O)c1cccc(OC(=O)C2CCN(Cc3ccccc3)C2=O)c1; assay: as §1; details: Streptomyces sp. R61; outline: as §2
[5] = substrate: CN(Cc1ccccc1)C(=O)CC(=O)Oc1cccc(C(=O)O)c1; assay: as §1; details: Streptomyces sp. R61; outline: as §2
[6] = substrate: C[C@H](C(=O)NCc1ccccc1)C(=O)Oc1cccc(C(=O)O)c1; assay: as §1; details: Streptomyces sp. R61; outline: as §2
[7] = substrate: O=C(O)c1cccc(OC(=O)C2Cc3ccccc3N(Cc3ccccc3)C2=O)c1; assay: as §1; details: Streptomyces sp. R61; outline: as §2
[8] = substrate: C[C@@H](C(=O)NCc1ccccc1)C(=O)Oc1cccc(C(=O)O)c1; assay: as §1; details: Streptomyces sp. R61; outline: as §2
[9] = substrate: O=C(O)c1cccc(OC(=O)C(Cc2ccccc2)C(=O)NCc2ccccc2)c1; assay: as §1; details: Streptomyces sp. R61; outline: as §2
[10] = substrate: O=C(CC(=O)Oc1cccc(C(=O)O)c1)NCc1ccccc1; assay: (§3) Activity at Streptomyces R61 DD-peptidase by spectrophotometry; details: Streptomyces sp. R61; outline: as §2
[11] = substrate: CO[C@@H](C(=O)NCc1ccccc1)C(=O)Oc1cccc(C(=O)O)c1; assay: as §3; details: Streptomyces sp. R61; outline: as §2
[12] = substrate: O=C(O)c1cccc(OC(=O)C2CCN(Cc3ccccc3)C2=O)c1; assay: as §3; details: Streptomyces sp. R61; outline: as §2
[13] = substrate: C[C@H](C(=O)NCc1ccccc1)C(=O)Oc1cccc(C(=O)O)c1; assay: as §3; details: Streptomyces sp. R61; outline: as §2
[14] = substrate: O=C(O)c1cccc(OC(=O)C2Cc3ccccc3N(Cc3ccccc3)C2=O)c1; assay: as §3; details: Streptomyces sp. R61; outline: as §2
[15] = substrate: C[C@@H](C(=O)NCc1ccccc1)C(=O)Oc1cccc(C(=O)O)c1; assay: as §3; details: Streptomyces sp. R61; outline: as §2
[16] = substrate: CO[C@@H](C(=O)NCc1ccccc1)C(=O)Oc1cccc(C(=O)O)c1; assay: (§4) Activity at Actinomadura R39 DD-peptidase by spectrophotometry; details: Actinomadura sp. R39; outline: as §2
[17] = substrate: O=C(O)c1cccc(OC(=O)C2CCN(Cc3ccccc3)C2=O)c1; assay: as §4; details: Actinomadura sp. R39; outline: as §2
[18] = substrate: CN(Cc1ccccc1)C(=O)CC(=O)Oc1cccc(C(=O)O)c1; assay: as §4; details: Actinomadura sp. R39; outline: as §2
[19] = substrate: C[C@H](C(=O)NCc1ccccc1)C(=O)Oc1cccc(C(=O)O)c1; assay: as §4; details: Actinomadura sp. R39; outline: as §2
[20] = substrate: O=C(CC(=O)Oc1cccc(C(=O)O)c1)NCc1ccccc1; assay: (§5) Ratio of Kcat to Km for Actinomadura R39 DD-peptidase; details: Actinomadura sp. R39; outline: as §2
[21] = substrate: CO[C@@H](C(=O)NCc1ccccc1)C(=O)Oc1cccc(C(=O)O)c1; assay: as §5; details: Actinomadura sp. R39; outline: as §2
[22] = substrate: O=C(O)c1cccc(OC(=O)C2CCN(Cc3ccccc3)C2=O)c1; assay: as §5; details: Actinomadura sp. R39; outline: as §2
[23] = substrate: CN(Cc1ccccc1)C(=O)CC(=O)Oc1cccc(C(=O)O)c1; assay: as §5; details: Actinomadura sp. R39; outline: as §2
[24] = substrate: C[C@H](C(=O)NCc1ccccc1)C(=O)Oc1cccc(C(=O)O)c1; assay: as §5; details: Actinomadura sp. R39; outline: as §2
[25] = substrate: O=C(O)c1cccc(OC(=O)C2Cc3ccccc3N(Cc3ccccc3)C2=O)c1; assay: as §5; details: Actinomadura sp. R39; outline: as §2
[26] = substrate: O=C(CC(=O)N(Cc1ccccc1)Cc1ccccc1)Oc1cccc(C(=O)O)c1; assay: (§6) Ratio of Kcat to Km for Enterobacter cloacae P99 beta-lactamase; outline: as §2
[27] = substrate: O=C(CC(=O)Oc1cccc(C(=O)O)c1)NCc1ccccc1; assay: as §6; outline: as §2
[28] = substrate: CO[C@@H](C(=O)NCc1ccccc1)C(=O)Oc1cccc(C(=O)O)c1; assay: as §6; outline: as §2
[29] = substrate: O=C(O)c1cccc(OC(=O)C2CCN(Cc3ccccc3)C2=O)c1; assay: as §6; outline: as §2
[30] = substrate: CN(Cc1ccccc1)C(=O)CC(=O)Oc1cccc(C(=O)O)c1; assay: as §6; outline: as §2
[31] = substrate: CO[C@H](C(=O)NCc1ccccc1)C(=O)Oc1cccc(C(=O)O)c1; assay: as §6; outline: as §2
[32] = substrate: C[C@H](C(=O)NCc1ccccc1)C(=O)Oc1cccc(C(=O)O)c1; assay: as §6; outline: as §2
[33] = substrate: O=C(O)c1cccc(OC(=O)C2Cc3ccccc3N(Cc3ccccc3)C2=O)c1; assay: as §6; outline: as §2
[34] = substrate: C[C@@H](C(=O)NCc1ccccc1)C(=O)Oc1cccc(C(=O)O)c1; assay: as §6; outline: as §2
[35] = substrate: O=C(O)c1cccc(OC(=O)C(Cc2ccccc2)C(=O)NCc2ccccc2)c1; assay: as §6; outline: as §2
[36] = substrate: O=C(CC(=O)N(Cc1ccccc1)Cc1ccccc1)Oc1cccc(C(=O)O)c1; assay: (§7) Activity at Enterobacter cloacae P99 beta-lactamase by spectrophotometry; outline: as §2
[37] = substrate: O=C(CC(=O)Oc1cccc(C(=O)O)c1)NCc1ccccc1; assay: as §7; outline: as §2
[38] = substrate: CO[C@@H](C(=O)NCc1ccccc1)C(=O)Oc1cccc(C(=O)O)c1; assay: as §7; outline: as §2
[39] = substrate: O=C(O)c1cccc(OC(=O)C2CCN(Cc3ccccc3)C2=O)c1; assay: as §7; outline: as §2
[40] = substrate: CN(Cc1ccccc1)C(=O)CC(=O)Oc1cccc(C(=O)O)c1; assay: as §7; outline: as §2
[41] = substrate: CO[C@H](C(=O)NCc1ccccc1)C(=O)Oc1cccc(C(=O)O)c1; assay: as §7; outline: as §2
[42] = substrate: C[C@H](C(=O)NCc1ccccc1)C(=O)Oc1cccc(C(=O)O)c1; assay: as §7; outline: as §2
[43] = substrate: O=C(O)c1cccc(OC(=O)C2Cc3ccccc3N(Cc3ccccc3)C2=O)c1; assay: as §7; outline: as §2
[44] = substrate: C[C@@H](C(=O)NCc1ccccc1)C(=O)Oc1cccc(C(=O)O)c1; assay: as §7; outline: as §2
[45] = substrate: O=C(O)c1cccc(OC(=O)C(Cc2ccccc2)C(=O)NCc2ccccc2)c1; assay: as §7; outline: as §2
[46] = compound: O=C(CP(=O)(O)Oc1cccc(C(=O)O)c1)NCc1ccccc1; assay: Inhibition of Enterobacter cloacae P99 beta-lactamase assessed as inhibition of cephalothin turnover by spectrophotometry
Outline: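 Initial rates of 200 μM cephalothin hydrolysis were measured spectrophotometrically in 100 mM MOPS, pH 7.5, at 25 °C. Compounds were added from DMSO stocks, with final DMSO below 5%.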

B1: D-alanyl-D-alanine carboxypeptidase (Streptomyces sp. R61), P15555 (protein)
chain: MVSGTVGRGTALGAVLLALLAVPAQAGTAAAADLPAPDDTGLQAVLHTALSQGAPGAMVRVDDNGTIHQLSEGVADRATGRAITTTDRFRVGSVTKSFSAVVLLQLVDEGKLDLDASVNTYLPGLLPDDRITVRQVMSHRSGLYDYTNDMFAQTVPGFESVRNKVFSYQDLITLSLKHGVTNAPGAAYSYSNTNFVVAGMLIEKLTGHSVATEYQNRIFTPLNLTDTFYVHPDTVIPGTHANGYLTPDEAGGALVDSTEQTVSWAQSAGAVISSTQDLDTFFSALMSGQLMSAAQLAQMQQWTTVNSTQGYGLGLRRRDLSCGISVYGHTGTVQGYYTYAFASKDGKRSVTALANTSNNVNVLNTMARTLESAFCGKPTTAKLRSATSSATTVERHEDIAPGIARD
In the case of B1, the kcat/Km [1] is reported as less than 0.35 M⁻¹ s⁻¹, the kcat/Km [2] is reported as 70 M⁻¹ s⁻¹ and the kcat/Km [3] is reported as 3.3 ×10⁴ /s/M. The kcat/Km [4] was 17.8 M⁻¹ s⁻¹, the kcat/Km [5] was less than 0.15 M⁻¹ s⁻¹ and the kcat/Km [6] was 2.37 ×10⁴ /s/M. The kcat/Km [7] was 21 M⁻¹ s⁻¹, the kcat/Km [8] was 1.31 ×10³ /s/M and the kcat/Km [9] was less than 0.2 M⁻¹ s⁻¹. The Km [10] was 104 µM, the kcat [10] was 0.7 s⁻¹ and the Km [11] was 280 µM. The kcat [11] was 9.4 s⁻¹, the Km [12] was greater than 200 µM and the kcat [12] was greater than 3.6 ×10⁻³ /s. For the same protein, the Km [13] was 320 µM, the kcat [13] was 7.63 s⁻¹ and the Km [14] was greater than 200 µM. The kcat [14] was greater than 4.2 ×10⁻³ /s, the Km [15] was 90 µM and the kcat [15] was 0.12 s⁻¹.

B2: D-alanyl-D-alanine carboxypeptidase (Actinomadura sp. R39), P39045 (protein)
chain: MKQSSPEPLRPRRTGGRGGARRAAALVTIPLLPMTLLGASPALADASGARLTELREDIDAILEDPALEGAVSGVVVVDTATGEELYSRDGGEQLLPASNMKLFTAAAALEVLGADHSFGTEVAAESAPGRRGEVQDLYLVGRGDPTLSAEDLDAMAAEVAASGVRTVRGDLYADDTWFDSERLVDDWWPEDEPYAYSAQISALTVAHGERFDTGVTEVSVTPAAEGEPADVDLGAAEGYAELDNRAVTGAAGSANTLVIDRPVGTNTIAVTGSLPADAAPVTALRTVDEPAALAGHLFEEALESNGVTVKGDVGLGGVPADWQDAEVLADHTSAELSEILVPFMKFSNNGHAEMLVKSIGQETAGAGTWDAGLVGVEEALSGLGVDTAGLVLNDGSGLSRGNLVTADTVVDLLGQAGSAPWAQTWSASLPVAGESDPFVGGTLANRMRGTAAEGVVEAKTGTMSGVSALSGYVPGPEGELAFSIVNNGHSGPAPLAVQDAIAVRLAEYAGHQAPEGARMMRGPVQGSGELECSWVQAC
B2 gave a Km [16] of 53 µM, a kcat [16] of 2.81 s⁻¹ and a Km [17] greater than 1000 µM. The kcat [17] was greater than 8 ×10⁻³ /s, the Km [18] was greater than 1000 µM and the kcat [18] was greater than 3 ×10⁻³ /s. The Km [19] was greater than 1000 µM, the kcat [19] was greater than 0.73 s⁻¹ and the kcat/Km [20] was less than 1.5 M⁻¹ s⁻¹. It also gave a kcat/Km [21] of 5 ×10⁴ /s/M, a kcat/Km [22] of 8 M⁻¹ s⁻¹ and a kcat/Km [23] of 3 M⁻¹ s⁻¹. The kcat/Km [24] was 7.28 ×10² /s/M and the kcat/Km [25] was less than 20 M⁻¹ s⁻¹.

B3: Beta-lactamase (Enterobacter cloacae), P05364 (protein)
chain: MMRKSLCCALLLGISCSALATPVSEKQLAEVVANTITPLMKAQSVPGMAVAVIYQGKPHYYTFGKADIAANKPVTPQTLFELGSISKTFTGVLGGDAIARGEISLDDAVTRYWPQLTGKQWQGIRMLDLATYTAGGLPLQVPDEVTDNASLLRFYQNWQPQWKPGTTRLYANASIGLFGALAVKPSGMPYEQAMTTRVLKPLKLDHTWINVPKAEEAHYAWGYRDGKAVRVSPGMLDAQAYGVKTNVQDMANWVMANMAPENVADASLKQGIALAQSRYWRIGSMYQGLGWEMLNWPVEANTVVEGSDSKVALAPLPVAEVNPPAPPVKASWVHKTGSTGGFGSYVAFIPEKQIGIVMLANTSYPNPARVEAAYHILEALQ
B3 was tested, and the kcat/Km [26] was 7.9 ×10³ /s/M, the kcat/Km [27] was 2.45 ×10⁵ /s/M and the kcat/Km [28] was 7.4 ×10³ /s/M. The kcat/Km [29] was 50 M⁻¹ s⁻¹, the kcat/Km [30] was 4.7 ×10² /s/M and the kcat/Km [31] was 2.9 ×10³ /s/M. It also gave a kcat/Km [32] of 2.13 ×10⁴ /s/M, a kcat/Km [33] of 290 M⁻¹ s⁻¹ and a kcat/Km [34] of 2.36 ×10³ /s/M. It also gave a kcat/Km [35] of 1.9 ×10⁴ /s/M, a Km [36] of 32 µM and a kcat [36] of 0.25 s⁻¹. For the same protein, the Km [37] was 170 µM, the kcat [37] was 41 s⁻¹ and the Km [38] was greater than 1000 µM. For the same protein, the kcat [38] was greater than 7.4 s⁻¹, the Km [39] was 2500 µM and the kcat [39] was 0.12 s⁻¹. For the same protein, the Km [40] was 700 µM, the kcat [40] was 0.33 s⁻¹ and the Km [41] was greater than 1000 µM. It also gave a kcat [41] greater than 2.9 s⁻¹, a Km [42] of 60 µM and a kcat [42] of 1.17 s⁻¹. The Km [43] was 1400 µM, the kcat [43] was 0.41 s⁻¹ and the Km [44] was 2800 µM. The kcat [44] was 6.6 s⁻¹, the Km [45] was 2.6 µM and the kcat [45] was 0.05 s⁻¹. The kcat/Km [46] was 45 M⁻¹ s⁻¹.
